Screens (PubChem BioAssay)
CHOP inhibitor: inhibitors of CHOP induction in ER stress response; CHO-K1 CHOP-promoter luciferase, tunicamycin-induced, 15-18 h; inhibition, % at 10 µM; 3.8% of 220,000 active; AID 2732;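 active = compounds that reduced the stress-induced luciferase reporter signal by more than about 70% of percent inhibition, limit read from the data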
CHOP UPR activ: apoptotic UPR (CHOP) activation | CHO-CHOP luciferase reporter, luminescence; percent of tunicamycin response over DMSO baseline | activation, % at 10 µM | 0.34% of 330,000 active | AID 449763;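 active = at 10 µM dose, activation of 40% or more, normalized to positive control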
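Test system: CHO CHOP reporter cells. Input: 500 CHO-CHOP cells per well. Medium: F12 with 10% FBS. Technique: luciferase luminescence. Measure: percent activation relative to tunicamycin control. Dosing: 10 µM compound, 0.5% DMSO. Timing: 16-18 h cell attachment, then 6 h compound exposure, 37 °C.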
VLA-4 inh: inhibition in a human VLA-4 binding assay; inhibition, % (about 7 µM as worked out from the volumes in the protocol); VLA-4 expressing cells, ligand binding flow cytometry; AID 2557; 0.2% of 330,000 active; P13612; in the data active = inhibition above about 50%
Beta2AR agonist: activates human beta-2 adrenergic receptor causing internalization; Am2.2-beta2AR cells, FAP receptor internalization, flow cytometry; AID 504454; response, % (no concentration beside the values); 0.43% of 340,000 active;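 active = response above a set limit, near 3 SD of response in nonfluorescent compounds, cut at about 42% in these data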
Target sequence (P07550 whole entry, looked up): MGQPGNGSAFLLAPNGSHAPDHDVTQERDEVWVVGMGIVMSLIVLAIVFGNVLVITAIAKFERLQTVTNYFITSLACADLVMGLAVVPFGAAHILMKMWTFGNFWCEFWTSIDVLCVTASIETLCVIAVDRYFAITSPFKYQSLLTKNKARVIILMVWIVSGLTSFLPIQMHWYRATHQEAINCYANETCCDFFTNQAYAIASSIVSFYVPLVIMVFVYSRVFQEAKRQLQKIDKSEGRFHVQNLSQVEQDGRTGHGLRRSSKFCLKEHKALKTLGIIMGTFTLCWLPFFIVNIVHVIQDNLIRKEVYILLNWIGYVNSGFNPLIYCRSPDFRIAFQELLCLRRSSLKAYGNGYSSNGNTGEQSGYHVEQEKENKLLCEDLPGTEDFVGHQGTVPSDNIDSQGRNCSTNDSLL
UPR XBP1 act: activators of adaptive arm of unfolded protein response (XBP1); 0.33% of 330,000 active; CHO-XBP1 luciferase reporter, IRE1-XBP1 UPR activation, luminescence; percent of tunicamycin response, DMSO as zero; activation, % at 20 µM; AID 463104;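 active = versus positive control, 20 µM dose yields 30% or more activation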
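Material: CHO cell line with stable XBP1 luciferase reporter; buffer or medium: F12 medium containing 10% fetal bovine serum; compound: single point, 20 µM final compound, 1% DMSO; incubation: 6 h treatment, 37 °C; measured by: glow luminescence from Steady-Glo reagent; evaluation: activation, % of tunicamycin; control set: tunicamycin high, DMSO low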
Each line names hits and unclear results; the compound was inactive in the other large screens. Shown is part of a subset that was picked to be rich in hits.

COc1cnc(-c2ccccn2)nc1Oc1ccccc1Cl	none
C=CCc1ccccc1OCC(O)CN1CCN(c2ccc(C)cc2)CC1 (stereo unspecified)	CHOP inhibitor 79
Cc1ccc(N(CC(=O)Nc2cc(Cl)ccc2Oc2ccccc2)S(C)(=O)=O)cc1C	CHOP inhibitor 89
CC(C)Cc1nnc(NC(=O)C2CCCC2)s1	none (no result: CHOP inhibitor)
CC1CCC(C(C)C)C(OC(=O)COC(=O)c2ccc(N)cc2)C1 (stereo unspecified)	CHOP inhibitor 84
COc1ccc(Oc2nnc(-c3ccc(C)cc3)c3ccccc23)cc1	CHOP inhibitor 83.3
CC1(C)CCC=[N+]1[O-]	none (no result: CHOP UPR activ, VLA-4 inh, Beta2AR agonist, UPR XBP1 act)
COc1ccc2ccccc2c1/C=N/NC(=O)c1cccc(Br)c1	none
CN1CC(c2ccc(Cl)c(Cl)c2)[C@@]2(COc3ccccc3C2=O)[C@@]12C(=O)Nc1ccccc12 (stereo partly specified)	CHOP inhibitor 74
COc1cnc(-c2ccccc2)nc1Oc1cccc(C)c1C	CHOP inhibitor 78
Cc1ccc(N2CC(C(=O)N3CCC(C(=O)NC(C)(C)C)CC3)CC2=O)cc1 (stereo unspecified)	none (no result: CHOP inhibitor)
CC(C)Oc1ccc(C(=O)Nc2ccc(N3CCCC3)cc2)cc1	CHOP inhibitor 73
COc1ccc(CNCc2ccco2)cc1OCc1ccccc1	none
CCCc1sc(N/N=C/c2ccccn2)nc1-c1ccc(F)cc1	CHOP inhibitor 87.4
N#CC1(C(N)=O)OC12CCS(=O)(=O)c1ccccc12 (stereo unspecified)	none (no result: CHOP inhibitor, CHOP UPR activ, VLA-4 inh, UPR XBP1 act)
O=C(Nc1ccc(Br)cc1)C(c1ccccc1)c1ccccc1	CHOP inhibitor 83
O=C1c2ccccc2S(=O)(=O)c2cc(N3CCC4(CC3)OCCO4)ccc21	none (no result: CHOP inhibitor, Beta2AR agonist)
Clc1ccc(CSc2nnc(-c3ccccn3)n2Cc2ccco2)c(Cl)c1	CHOP inhibitor 82
O=[N+]([O-])c1cc([N+](=O)[O-])c(Oc2cccnc2Br)cc1NN1CCCCC1	none (no result: CHOP inhibitor)
CCOC(=O)Cc1csc(NC(=O)Nc2ccc(OC(F)(F)F)cc2)n1	none
CCOC(=O)c1cc(-c2ccccc2)n(CC(=O)Nc2ccc(OC)cc2)c1C	CHOP inhibitor 75
O=C(COC(=O)c1ccccc1NC(=O)c1ccco1)NC1CCCCC1	none
CC(=O)c1ccc(N2CCN(c3ncc(C(F)(F)F)cc3Cl)CC2)cc1	CHOP inhibitor 79
COc1cccc(N(C(=O)Cn2nnc(-c3ccc(Cl)cc3)n2)C(C(=O)NCC2CCCO2)c2ccc(C)cc2)c1 (stereo unspecified)	CHOP inhibitor 80.4
CCCCN1C(=O)C2(OCCCO2)c2cccc(C)c21	none (no result: CHOP inhibitor)
O=C(Nc1ccccc1N1CCCCC1)c1cnccn1	CHOP inhibitor 80
O=C(O)CSc1nc2sc3c(c2c(=O)n1Cc1ccccc1)CCCCC3	none (no result: CHOP inhibitor)
O=C(Nc1ccc(N2CCCCC2)cc1)c1ccccn1	CHOP inhibitor 94
COc1ccc(CN2C(=NC(=O)C3CCCO3)SC3CS(=O)(=O)CC32)cc1 (stereo unspecified)	none (no result: CHOP inhibitor)
O=C(/C(=C/c1ccccc1)c1ccccc1)N1CCCCC1	CHOP inhibitor 87
C(=C\c1ccco1)/C1=NN(c2ccccc2)C(c2ccco2)C1 (stereo unspecified)	CHOP inhibitor 74
COc1ccc2nc3ccccc3nc2c1NC(=O)c1ccc(Cl)cc1	none
Cc1nc(Nc2ccc(Cl)c(Cl)c2)sc1C(=O)Nc1ccccc1	CHOP inhibitor 96.2
CCCCOc1ccc(Br)cc1/C(C)=N/NC1=NCCN1	Beta2AR agonist 48 (no result: CHOP inhibitor)
Nc1nnc(SCC(=O)Nc2cccc3ccccc23)s1	none (no result: CHOP inhibitor)
CCOc1ccc(C(C(=O)NCC2CCCO2)N(C(=O)c2snc(C(N)=O)c2N)c2ccc3c(c2)OCCO3)cc1 (stereo unspecified)	none (no result: CHOP inhibitor)
O=C(COC(=O)/C=C/c1ccc(Cl)cc1)NC1CCCCCC1	Beta2AR agonist 44 (no result: CHOP inhibitor)
C=CCSC1=NC(=O)/C(=C/c2cccs2)S1	CHOP inhibitor 81 (no result: CHOP UPR activ, UPR XBP1 act)
Cc1cc(=O)[nH]c(Nc2ccc(Cl)cc2)n1	none (no result: CHOP inhibitor)
Cc1ccc(N=Nc2[nH]c3ccccc3c2O)cc1	none
Cc1cc(C)nc(Nc2n[nH]c(COc3ccccc3)n2)n1	none
CCOc1ccccc1NC(=O)C(NC(=O)C1CCC(C)CC1)C(C)C (stereo unspecified)	CHOP inhibitor 72.8
